High-throughput results deposited in PubChem by Sanford-Burnham Center for Chemical Genomics.
Sampled rows, rich in hits. Any-hit rate of the full collection: about 1.5%.
EBI2 block: blocks human EBI2 receptor beta-arrestin signaling; AID 651636; P32249; inhibition, % at 5 µM; EBI2 beta-arrestin recruitment, luminescence, 7a,25-OHC stimulated; 0.81% of 360,000 active; in the data active means inhibition above about 38%;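 further: enzyme fragment complementation signal reports receptor beta-arrestin coupling in cells; 0% = agonist plus DMSO wells and 100% = wells without agonist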
CXCR6 inh: inhibitors of human CXCR6 receptor; CHO-K1 PathHunter CXCR6 beta-arrestin, luminescence; O00574; inhibition, % at 20 µM; 0.36% of 360,000 active; in the data active means inhibition above about 34%, passing the limit was not always enough;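 further: antagonist mode with CXCL16 agonist at 10 nM final; 0% = 10 nM CXCL16 with DMSO and 100% = unstimulated wells without agonist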
Target sequence (O00574 whole entry, looked up): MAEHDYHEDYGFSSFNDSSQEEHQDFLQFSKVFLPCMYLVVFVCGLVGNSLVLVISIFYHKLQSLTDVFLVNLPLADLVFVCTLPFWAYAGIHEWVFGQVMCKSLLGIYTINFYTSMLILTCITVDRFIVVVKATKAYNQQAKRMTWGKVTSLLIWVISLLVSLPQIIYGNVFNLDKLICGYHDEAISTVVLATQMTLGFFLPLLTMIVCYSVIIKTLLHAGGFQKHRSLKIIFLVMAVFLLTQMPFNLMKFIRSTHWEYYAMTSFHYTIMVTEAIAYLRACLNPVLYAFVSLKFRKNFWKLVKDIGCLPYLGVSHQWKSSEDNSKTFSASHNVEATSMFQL
CCR6 antagonist: antagonists of human CCR6 receptor; P51684; CHO-K1 CCR6 PathHunter beta-arrestin, luminescence, CCL20-stimulated; inhibition, % at 20 µM; 0.49% of 340,000 active;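 active means compounds whose inhibition of the agonist-driven luminescence signal at 20 µM reaches about 50%, limit read from the data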;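 further: cells stimulated with CCL20 at 14 nM final; plate controls were DMSO with CCL20 for no effect and DMSO without agonist for full effect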
APJ ag: APJ receptor agonism. P35414. CHO-K1 APJ PathHunter beta-arrestin, luminescence; 0% DMSO wells, 100% apelin. activation, % at 20 µM. 0.11% of 330,000 active. AID 2520;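 active means activation more than six SD over the plate average, tested at 20 µM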;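 further: 0% = DMSO alone and 100% = apelin-13 at 10 nM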
Target sequence (P35414 whole entry, looked up): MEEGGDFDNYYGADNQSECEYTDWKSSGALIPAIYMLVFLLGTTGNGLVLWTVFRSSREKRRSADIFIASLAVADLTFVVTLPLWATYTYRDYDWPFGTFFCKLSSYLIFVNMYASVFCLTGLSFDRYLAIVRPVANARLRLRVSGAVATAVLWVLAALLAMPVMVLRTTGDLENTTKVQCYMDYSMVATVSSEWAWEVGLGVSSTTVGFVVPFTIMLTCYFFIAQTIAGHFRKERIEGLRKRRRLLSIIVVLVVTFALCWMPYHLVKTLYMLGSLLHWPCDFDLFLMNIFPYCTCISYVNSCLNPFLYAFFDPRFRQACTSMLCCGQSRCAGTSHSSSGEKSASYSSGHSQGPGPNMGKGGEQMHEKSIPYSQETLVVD
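Material: CHO-K1 APJ beta-arrestin complementation cell line; Input: cell density 1000 per well; Incubation: compound stimulation 90 min at 25 °C, detection 60 min; Signal: luminescence from split beta-galactosidase complementation, Galacton Star/Emerald II substrate; Controls: DMSO-only wells as negative, 10 nM Apelin-13 as positive control.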
APJ antagonist: blocks the human apelin receptor APJ; P35414; 0.32% of 330,000 active; CHO-K1 APJ beta-arrestin complementation, luminescence; inhibition, % at 20 µM; AID 2521;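 active means inhibition above about 40% at 20 µM, limit read from the data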;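 further: cells challenged with 10 nM apelin-13 agonist together with compound; plate controls were apelin-13 plus DMSO wells for no effect and DMSO wells lacking apelin-13 for full effect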
* = called active by the depositor; x = no result given; ! = repeats disagree.

SMILES | EBI2 block | CXCR6 inh | CCR6 antagonist | APJ ag | APJ antagonist
O=C1S/C(=C\c2ccc(N3CCOCC3)o2)C(=O)N1Cc1ccc(F)cc1 | 47.4* | 13.2 | 29.6 | -5.3 | 23.3
CC1CCN(S(=O)(=O)c2ccc(NC(=S)NC(=O)c3ccc(Cl)cc3)cc2)CC1 | 16.0 | 14.4 | 54.9* | -4.8 | 31.5
CC(=O)OC[C@]12CC[C@H]3[C@@](C)(CC[C@H]4C(C)(C)CCC[C@]34C)[C@@H]1CC(C1=CC(=O)OC1O)O2 (stereo partly specified) | 86.5* | 38.8 | x | x | x
Cc1ccc2nc(/C(C#N)=C\c3ccc(N4CCOCC4)o3)[nH]c2c1 | 6.4 | 14.0 | 20.8 | 0.3 | 9.4
COc1ccc(S(=O)(=O)N2CCCCC2c2cc(C(=O)Nc3ccc(OC)cc3C)no2)cc1 (stereo unspecified) | 6.5 | 3.6 | x | x | x
Cc1nn(Cc2ccc(F)cc2)c(C)c1NC(=O)c1cnn2c1NC(c1cccs1)CC2C(F)(F)F (stereo unspecified) | 37.4* | 6.7 | -1.6 | 1.3 | -17.3
Cc1nc2scc(-c3ccccc3)c2c(=O)n1N=C1C=CC(=O)C=C1 | x | x | 99.2* | -0.8 | -0.8
Cc1ccc2[nH]c(C(=O)N3CCCCC3)cc2c1 | 32.4 | -13.6 | 10.6 | -0.4 | 18.8
CN(C)S(=O)(=O)c1cccc(-c2nnc(-c3ccccc3)o2)c1 | 50.1* | 5.4 | 8.7 | 0.9 | 16.8
O=C1C(Cl)=C(Nc2ccccc2)C(=O)c2ccccc21 | 25.4 | 35.7 | 53.1* | x | x
C/C(=N\NC(=S)Nc1ccc(F)cc1)c1ccc2c(c1)OCCO2 | -4.2 | 30.1 | 58.2* | -6.1 | 24.9
O=S(=O)(c1ccc(Br)cc1Cl)N1CCN(CCO)CC1 | -15.1 | 2.9 | 9.8 | -1.3 | -7.0
Cc1cccc2c1N(CCCOc1ccc(C(C)(C)C)cc1)C(=O)C2=O | 3.6 | 23.7 | 51.5* | -14.0 | 21.3
C=C(CN(C)C)C(=O)c1ccc(OC2OC(COC(C)=O)C(OC(C)=O)C(OC(C)=O)C2OC(C)=O)cc1 (stereo unspecified) | 72.2* | 89.6* | 100.0* | x | x
Oc1ccc(CN2CCN(c3ccccc3)CC2)c2cccnc12 | 60.0* | 8.5 | -1.1 | -2.5 | -18.7
CCOC(=O)N=Nc1c(O)n(CC(=O)OC)c2ccccc12 | 4.4 | -1.9 | 11.6 | -2.4 | 1.8
CCN(CCO)c1ncnc2onc(-c3ccc(F)cc3)c12 | -10.8 | 5.0 | 0.0 | -0.8 | 12.8
O=S(=O)(O)c1cc(Cl)cc(N=Nc2ccc(O)cc2O)c1O | 7.3 | 31.0 | 49.5 | x | x
Cc1cc(C(=O)N2CCN(Cc3ccccc3)CC2)ccc1[N+](=O)[O-] | 24.4 | -1.2 | 13.4 | -3.5 | -3.2
CC(=O)N1N=C(c2ccccc2)CC1c1cccc([N+](=O)[O-])c1 (stereo unspecified) | 21.4 | 34.5 | 45.8 | -6.4 | 39.2
CCOC(=O)Nc1ccc2c(CN3CCN(S(=O)(=O)c4ccccc4F)CC3)cc(=O)oc2c1 | -7.5 | 3.0 | 2.6 | 6.0 | 13.4
COc1ccccc1C(=O)NCC(=O)OC(C)C(=O)N(C)C1CCCCC1 (stereo unspecified) | -3.3 | 5.6 | 1.7 | -1.1 | 20.5
O=C(NCC1CCCN1S(=O)(=O)c1cccs1)c1cccc(Cl)c1 (stereo unspecified) | -1.5 | -2.3 | 4.9 | 5.0 | -0.3
CC(CCc1ccccc1)NC(=O)COC(=O)c1ccc(S(C)(=O)=O)c([N+](=O)[O-])c1 (stereo unspecified) | 9.6 | 31.4 | 50.3* | 7.1 | 5.0
C=C1CC(Cn2cc(Br)c(=O)[nH]c2=O)(c2ccc(-c3ccccc3)cc2)OC1=O (stereo unspecified) | 84.1* | 42.8* | x | x | x
SMILES | EBI2 block | CXCR6 inh | CCR6 antagonist | APJ ag | APJ antagonist
Cc1c(NC=C(C#N)C#N)c(=O)n(-c2ccccc2)n1C | -5.1 | 0.3 | -1.9 | 0.6 | -7.7
CSCCC(NC(=O)c1ccco1)C(=O)NCC1CCCO1 (stereo unspecified) | -4.3 | 11.1 | 13.1 | -0.3 | -6.7
O=C(NNC(=S)Nc1ccc(F)cc1)c1cccc([N+](=O)[O-])c1 | 8.1 | -1.7 | -4.6 | 1.8 | 15.7
CCOC(=O)C[C@@H]1OC[C@H](Cc2ccccc2)N1S(=O)(=O)c1ccc(C)cc1 | 12.0 | x | x | x | x
CCCCNc1c(-c2ccc(OC)c(SC(C)CC)c2)nc2ccc(Cl)cn12 (stereo unspecified) | 21.1 | -7.2 | -4.2 | -1.5 | -14.5
CCCCCCCCCCCCCCCCn1cc[n+](C)c1 | -7.2 | 16.5 | 56.6*! | -1.9 | 22.2
CC(C)(C)NC(=O)C(c1cccc2ccccc12)n1c(=O)c(-c2cc3ccccc3[nH]2)nc2ccccc21 (stereo unspecified) | 20.5 | x | x | x | x
CC(=O)/C=C1/C(=O)Nc2ccccc21 | 10.5 | 30.9 | 76.0* | -10.0 | 91.5*
CS(=O)(=O)c1sc(C#N)c2c1C(=O)CC(c1ccccc1)C2 (stereo unspecified) | 65.7* | 90.7* | 92.2* | -4.8 | 84.5*
CCC(=O)c1ccc(N2CCN(C(=O)c3ccc(Br)cc3)CC2)c(F)c1 | 56.7* | 0.1 | 5.2 | -0.1 | -15.0
CCn1c(C)cs/c1=N\S(=O)(=O)c1ccccc1 | 1.2 | -7.9 | -14.0 | -2.1 | 5.0
O=C(NCc1cccs1)c1ccc2nc([C@@H]3O[C@H](CO)[C@H](O)[C@H](O)[C@H]3O)[nH]c2c1 | -2.4 | -1.6 | x | x | x
Cc1cccc(C)c1NC(=O)C1(C)CSCC(=O)N1CCCN1CCOCC1 (stereo unspecified) | -2.4 | x | x | x | x
C=CCOC(=O)C(C#N)c1nc2ccccc2nc1N1CCN(c2ccccc2OC)CC1 (stereo unspecified) | 24.2 | 13.8 | 52.4* | -2.3 | 12.5
Cc1[nH][nH]c(=O)c1C(c1c(C)[nH][nH]c1=O)c1cn(Cc2ccc(F)cc2)c2ccccc12 | 20.4 | 61.5* | 79.3* | x | x
O=C1O[C@@H](c2ccccc2)C[C@@H](O)C(=O)CCc2ccccc21 | 3.5 | -3.6 | x | x | x
COc1cc(C=C2C(=O)c3ccccc3C2=O)ccc1O | 5.0 | 17.1 | 25.8 | -7.6 | 61.3*
O=[N+]([O-])c1cc(Cl)cc(/C=N/n2cnnc2)c1O | 12.1 | 31.5* | 36.2 | 1.2 | 4.4
O=[N+]([O-])c1ccc(C=NNc2ccccc2)cc1 | 8.7 | 18.4 | 50.3* | x | x
CCc1ccc2c(c1)NC(=O)C2(C)Cc1ccccc1 (stereo unspecified) | 1.7 | 4.4 | x | x | x
O=C1Nc2ccccc2C1=Nc1ccc(-c2nnc3n2CCCCC3)cc1 | 14.4 | 4.3 | 61.8*! | -4.5 | -14.5
Cc1cc(/C=N/n2c(COc3ccccc3C)nc3ccccc3c2=O)c(O)c([N+](=O)[O-])c1 | 20.6 | 17.8 | 58.5* | -5.2 | 25.5
O=[N+]([O-])c1ccc(/C=N/N=C/c2ccc([N+](=O)[O-])o2)o1 | -7.1 | 37.1 | 61.2* | x | x
CCOC(=O)c1csc(Nc2nc3ccc(F)cc3s2)n1 | 41.0 | 16.8 | 26.6 | -13.7 | 42.2*
O=C1OCC2=C1C(c1ccccc1)CC(=O)N2c1ccc(F)cc1 (stereo unspecified) | 0.1 | -0.2 | -2.8 | -5.0 | -27.1
C=CCc1cccc(CNc2nc3ccccc3n2C)c1O | -0.1 | 3.1 | -0.1 | -0.3 | -13.0
Cn1c(=O)[nH]c(=O)c2c1nc1n2CCCN1Cc1ccccc1 | 3.8 | -0.9 | -4.2 | 2.3 | 7.1
